Experimental data: ChEMBL document CHEMBL3414559, “Novel C-4 heteroaryl 13-cis-retinamide Mnk/AR degrading agents inhibit cell proliferation and migration and induce apoptosis in human breast and prostate cancer cells and suppress growth of MDA-MB-231 human breast and CWR22Rv1 human prostate tumor xenografts in mice” (J Med Chem, 2015)
Activity calls are given as the source filed them. The rule behind the calls is not given here.

Legend:
CWR22R [1] = assay: Antitumor activity against human CWR22Rv1 cells xenografted in SCID mouse assessed as reduction in cyclin D1 protein expression at 20 mg/kg, ip dosed once daily for 5 days per week for 28 days by SDS-PAGE and Western blotting method; type: functional, organism-based; design: dose 20 mg/kg
Summary of the method: (§1)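 CWR22Rv1 cells (1 × 10⁶) implanted subcutaneously in male SCID mice, castrated; at ~100 mm³ tumors, randomized (n = 6/group) to vehicle (40% β-cyclodextrin in ddH₂O) or drug ip in same vehicle once daily, 5 days/week for 28 days. Tumor lysates made in RIPA buffer, 50 μg protein from pooled samples (n = 6) on 10% SDS–PAGE, immunoblotted; GAPDH as loading control.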

CWR22R [2] = assay: Antitumor activity against human CWR22Rv1 cells xenografted in SCID mouse assessed as increase in Bad protein expression at 20 mg/kg, ip dosed once daily for 5 days per week for 28 days by SDS-PAGE and Western blotting method; type: functional, organism-based; design: dose 20 mg/kg; summary of the method: as §1
LNCaP [3] = assay: Reduction in cell viability in human LNCAP cells in presence of Mnk1 siRNA at 2.5 uM and 5 uM after 72 hrs by MTT assay; type: functional, cell-based
Summary of the method: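 LNCaP cells in RPMI 1640 with 10% FBS were transfected with 100 nM Mnk1 siRNA (Lipofectamine 2000) for 18 h, with scrambled siRNA as control. After two PBS washes they were returned to growth medium, dosed 24 h later, and harvested after 72 h. Viability was read by MTT and normalized to control cells, as mean ± SEM of three independent experiments.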

CWR22R [4] = assay: Antitumor activity against human CWR22Rv1 cells xenografted in SCID mouse assessed as reduction in fAR protein expression at 20 mg/kg, ip dosed once daily for 5 days per week for 28 days by SDS-PAGE and Western blotting method; type: functional, organism-based; design: dose 20 mg/kg; summary of the method: as §1
CWR22R [5] = assay: Antitumor activity against human CWR22Rv1 cells xenografted in SCID mouse assessed as reduction in peIF4E protein expression at 20 mg/kg, ip dosed once daily for 5 days per week for 28 days by SDS-PAGE and Western blotting method; type: functional, organism-based; design: dose 20 mg/kg; summary of the method: as §1
CWR22R [6] = assay: Antitumor activity against human CWR22Rv1 cells xenografted in SCID mouse assessed as reduction in Mnk1/2 protein expression at 20 mg/kg, ip dosed once daily for 5 days per week for 28 days by SDS-PAGE and Western blotting method; type: functional, organism-based; design: dose 20 mg/kg; summary of the method: as §1
Mus musculus = assay: Toxicity in human CWR22Rv1 cells xenografted SCID mouse assessed as effect on body weight at 20 mg/kg, ip dosed once daily for 5 days per week for 28 days; type: organism-based; design: dose 20 mg/kg, route intraperitoneal; settings: in vivo
Summary of the method: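 Castrated male SCID mice carried subcutaneous CWR22Rv1 tumors (1 × 10⁶ cells implanted) and were randomized at ~100 mm³, n = 6/group. Dosing was ip 20 mg/kg once daily, 5 days/week for 28 days, in 40% β-cyclodextrin in ddH₂O, against vehicle. Body weight was monitored throughout as a surrogate toxicity marker.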

CWR22R [7] = assay: Antitumor activity against human CWR22Rv1 cells xenografted in SCID mouse assessed as reduction in AR-V7 protein expression at 20 mg/kg, ip dosed once daily for 5 days per week for 28 days by SDS-PAGE and Western blotting method; type: functional, organism-based; design: dose 20 mg/kg; summary of the method: as §1
[8] = Antitumor activity against human CWR22Rv1 cells xenografted in SCID mouse assessed as inhibition of tumor growth at 20 mg/kg, ip dosed once daily for 5 days per week for 28 days; type: functional, CWR22R; settings: 22Rv1, ip, route intraperitoneal, read-out: TGI
LNCaP [9] = assay: Reduction in cell viability in human LNCAP cells in presence of AR siRNA at 2.5 uM and 5 uM after 72 hrs by MTT assay; type: functional, cell-based
Summary of the method: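 LNCaP cells transfected with 100 nM AR and/or Mnk1 siRNA (or scrambled control) by lipofection for 18 h, washed twice with PBS, returned to growth medium; drug added 24 h later, viability read by MTT after 72 h. Untransfected cells treated alike. Knockdown confirmed by immunoblot; three independent experiments, normalized to control cells.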

[10] = Antitumor activity against human CWR22Rv1 cells xenografted in SCID mouse assessed as tumor growth at 20 mg/kg, ip dosed once daily for 5 days per week for 28 days; type: functional, CWR22R; settings: route intraperitoneal
Summary of the method: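 Castrated male SCID mice carrying subcutaneous CWR22Rv1 tumors (1 × 10⁶ cells implanted; ~100 mm³ at randomization, n = 6/group) given ip drug in 40% β-cyclodextrin/ddH₂O once daily, 5 days/week for 28 days; vehicle controls. Tumor volume followed; %T/C = median treated volume/median control volume at day 28 × 100. Body weight tracked as toxicity marker.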

CWR22R [11] = assay: Antitumor activity against human CWR22Rv1 cells xenografted in SCID mouse assessed as reduction in Bcl2 protein expression at 20 mg/kg, ip dosed once daily for 5 days per week for 28 days by SDS-PAGE and Western blotting method; type: functional, organism-based; design: dose 20 mg/kg; summary of the method: as §1

Q: Which Activity (CWR22R [1]) does the source give for `CC1=C(/C=C/C(C)=C/C=C/C(C)=C\C(=O)Nc2cccc(F)c2)C(C)(C)CCC1n1ccnc1` (configuration not stated) here?
A: Active

Q: What about the Activity (CWR22R [2]) of the same compound?
A: Active

Q: And the Activity (LNCaP [3])?
A: Active

Q: And the Activity (CWR22R [4])?
A: Active

Q: And the Activity (CWR22R [5])?
A: Active

Q: What about the Activity (CWR22R [6]) of the same compound?
A: Active

Q: And the Activity (Mus musculus)?
A: Non-toxic

Q: And the Activity (CWR22R [7])?
A: Active

Q: And the inhibition in vivo at 20 mg/kg [8]?
A: 61.2%

Q: And the Activity (LNCaP [9])?
A: Active

Q: And the T/C [10]?
A: 38.8%

Q: And the Activity (CWR22R [11])?
A: Active
